SMILES strings stand for the structures. pIC50: −log10 of the molar value. Active and inactive are the calls of the source. The rule behind the calls is not given here.

In test [1] the test system is MCF7. The experiment in a line: Cytotoxicity against estradiol-stimulated human MCF7 cells expressing ERalpha and ERbeta at 25 uM after 6 days by MTS assay. The class given is functional, cell-based. The method, boiled down: (§1)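 MCF-7 cells (an earlier passage expressing ERα and ERβ, or the later-passage ATCC variant expressing only ERα) were seeded at 4×10^3 cells/well in phenol red-free RPMI-1640 with 10% charcoal-dextran stripped FBS and left to adhere overnight. […] MTS/PMS read-out was A490 minus A630 after 2 h. Day-0 cells were set to 0% growth and E2-stimulated day-6 growth to 100%.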
For orientation: Tetrazolium dyes change colour on reduction, which living cells bring about.

The test system of test [2] is MCF7. The experiment in a line: Cytotoxicity against estradiol-stimulated human MCF7 cells expressing ERalpha at 25 uM after 6 days by MTS assay. The class given is functional, cell-based. The method, boiled down: as §1
The test system of test [3] is MDA-MB-231. Kind of test: Cytotoxicity against estrogen receptor deficient human MDA-MB-231 cells at 25 uM after 72 hrs by MTS assay. The class given is functional, cell-based. In short, it runs like this:
(§2)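 Cells were plated at 1×10^3 cells/well in phenol red-free RPMI-1640 with 10% FBS and left to adhere 72 h. Agents were given over 3.2 nM to 50 µM for 72 h. Cell density was read by MTS dye reduction, A490 with A630 background subtracted.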

Test [4] has as its system MDA-MB-231. Kind of test: Growth inhibition of estrogen receptor deficient human MDA-MB-231 cells at 3.2 nM to 50 uM after 72 hrs by MTS assay. The class given is functional, cell-based. In short, it runs like this: as §2
Test [5] is described as follows: Selectivity for ERbeta over ERalpha.
In the next test the target is T1, Estrogen receptor (Homo sapiens, UniProt P03372).
T1 sequence (P03372 whole entry): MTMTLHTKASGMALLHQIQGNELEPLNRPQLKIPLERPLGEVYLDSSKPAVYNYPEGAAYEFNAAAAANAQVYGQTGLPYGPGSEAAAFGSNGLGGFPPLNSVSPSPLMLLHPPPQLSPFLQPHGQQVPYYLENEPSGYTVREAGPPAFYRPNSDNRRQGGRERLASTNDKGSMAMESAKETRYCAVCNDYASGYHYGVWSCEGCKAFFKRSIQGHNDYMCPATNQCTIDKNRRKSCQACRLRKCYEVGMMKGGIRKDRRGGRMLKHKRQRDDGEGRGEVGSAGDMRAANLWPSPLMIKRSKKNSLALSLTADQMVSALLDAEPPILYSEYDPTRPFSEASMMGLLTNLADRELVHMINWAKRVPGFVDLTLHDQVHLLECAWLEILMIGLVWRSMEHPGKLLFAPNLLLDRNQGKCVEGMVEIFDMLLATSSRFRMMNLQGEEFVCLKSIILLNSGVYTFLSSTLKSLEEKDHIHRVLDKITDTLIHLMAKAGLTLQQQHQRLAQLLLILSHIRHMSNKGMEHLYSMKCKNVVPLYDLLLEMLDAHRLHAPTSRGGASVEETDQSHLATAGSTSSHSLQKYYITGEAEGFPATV
The experiment in a line: Displacement of fluorescein-labeled estradiol from human recombinant ERalpha by fluorescence polarization assay. As to conditions: for pIC50: read-out: IC50.

In test [6] the target is T2, Estrogen receptor beta (Homo sapiens, UniProt Q92731). The experiment in a line: Displacement of fluorescein-labeled estradiol from human recombinant ERbeta by fluorescence polarization assay. In short, it runs like this:
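ER (15 nM) was incubated with Fluormone ES2 (1 nM) and serially diluted compound in DMSO (1% v/v) in duplicate. Polarization was read after 2 h (ex 485/em 530 nm). […] Values are means of three experiments.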
(In fluorescence polarisation assays a small probe gives low polarisation when free and higher when bound to something large.)

Test [7] relates to MCF7. The experiment in a line: cells. Conditions: Homo sapiens, MCF7, 144 h.
The nature of test [8]: Selectivity for ERalpha over ERbeta.
In test [9] the test system is MCF7. Kind of test: cells. As to conditions: Homo sapiens, MCF7, 144 h. The source holds these as a separate data set.
Test [10] has as its target T3, Estrogen receptor (Homo sapiens) (UniProt P03372).
T3 sequence (whole entry): T1 sequence (P03372 whole entry)
Kind of test: Displacement of fluorescein-labeled estradiol from human recombinant ERalpha at 0.2 uM by fluorescence polarization assay.

Test [11] concerns the target T3, Estrogen receptor (Homo sapiens). The experiment in a line: Displacement of fluorescein-labeled estradiol from human recombinant ERalpha at 1 uM by fluorescence polarization assay.
Test [12] shares this target. Kind of test: Displacement of fluorescein-labeled estradiol from human recombinant ERalpha at 5 uM by fluorescence polarization assay.
The target of test [13] is T2, Estrogen receptor beta. The experiment in a line: Displacement of fluorescein-labeled estradiol from human recombinant ERbeta at 5 uM by fluorescence polarization assay.
Test [14] deals with T2, Estrogen receptor beta. The experiment in a line: Displacement of fluorescein-labeled estradiol from human recombinant ERbeta at 0.2 uM by fluorescence polarization assay.
In test [15] the target is T2, Estrogen receptor beta. The experiment in a line: Displacement of fluorescein-labeled estradiol from human recombinant ERbeta at 1 uM by fluorescence polarization assay.

T2 sequence (Q92731 whole entry): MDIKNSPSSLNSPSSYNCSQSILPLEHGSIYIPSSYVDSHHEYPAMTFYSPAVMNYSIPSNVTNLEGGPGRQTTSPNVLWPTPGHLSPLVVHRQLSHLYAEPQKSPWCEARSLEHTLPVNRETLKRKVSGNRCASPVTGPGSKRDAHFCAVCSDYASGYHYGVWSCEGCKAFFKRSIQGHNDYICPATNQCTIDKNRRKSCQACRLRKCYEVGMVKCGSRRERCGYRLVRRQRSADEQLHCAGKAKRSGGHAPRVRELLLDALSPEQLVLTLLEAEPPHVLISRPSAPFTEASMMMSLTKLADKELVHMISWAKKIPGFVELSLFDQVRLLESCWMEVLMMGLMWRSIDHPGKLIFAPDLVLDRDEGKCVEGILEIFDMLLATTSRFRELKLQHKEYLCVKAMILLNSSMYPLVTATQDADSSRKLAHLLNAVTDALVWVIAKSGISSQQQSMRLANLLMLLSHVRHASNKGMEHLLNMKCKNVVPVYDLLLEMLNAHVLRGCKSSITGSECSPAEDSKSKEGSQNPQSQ

For `O=C(c1ccc(OCCN2CCCCC2)cc1)c1c(-c2ccc(O)cc2)sc2cc(O)ccc12`, the result with MCF7 [1], with MCF7 [2] and with MDA-MB-231 [3] was Active. Besides, in the test on MDA-MB-231 [4], the “growth inhibition (GI)” value was “inactive”.

Take `Cc1cc(-c2ccc(O)c(F)c2)ccc1/C=N/O`: the fold change (FC) in test [5] came to 43.

Take `CCCC[C@@H]1C[C@H]1[C@@H](NC(=O)c1ccccc1)c1ccc(-c2ccc(O)cc2)cc1F` (relative stereo): the outcome with MCF7 [1], in the test on MCF7 [2] and in the test on MDA-MB-231 [3] was Active. Also, the “growth inhibition (GI)” value in the test with MDA-MB-231 [4] was “inactive”. Besides, the pIC50 (usually the IC50 on a negative log10 scale, so that one unit is a factor of ten) on Estrogen receptor was less than 4.00; at Estrogen receptor beta [6], 5.69. Moreover, in the test on MCF7 [7], growth was halved (GI50) at 4.1 µM.

Turning to `CCCc1c(-c2ccc(O)cc2)nn(-c2ccc(O)cc2)c1-c1ccc(O)cc1`, the fold change (FC) in test [8] was determined as 410.

In the case of `CCCC[C@@H]1C[C@H]1[C@@H](N)c1ccc(-c2ccc(O)cc2)cc1F.Cl` (relative stereo), the result in the test on MCF7 [1], in the test on MCF7 [2] and in the test with MDA-MB-231 [3] was Active. Besides, in the test with MDA-MB-231 [4], the “growth inhibition (GI)” value was “inactive”. Further, the IC50 result at Estrogen receptor was “Not Active”. Also, the pIC50 on Estrogen receptor beta [6] is 4.82. Besides, the figures for the 50% growth inhibitory concentration (GI50) with MCF7 [7] and in the test on MCF7 [9] were 1.2 µM and 51.7 µM, respectively.

`O/N=C/c1ccc(-c2ccc(O)cc2)cc1F` came in with a fold change (FC) in test [5] of 11. The pIC50 is 6.10 at Estrogen receptor and 7.49 on Estrogen receptor beta [6].

For the molecule `CCCC[C@@H]1C[C@H]1[C@@H](NC(=O)Cc1ccccc1)c1ccc(-c2ccccc2)cc1`, the Activity in test [10] was 47%; in [11] it was 33%; in [12], 28%; on Estrogen receptor beta [13] it was 14%; at Estrogen receptor beta [14], 2%; at Estrogen receptor beta [15], 8%.

For `CCC/C=C(\CCC)[C@@H](NS(=O)(=O)c1cccs1)c1ccc(C(=O)OC)cc1`, the Activity was 39% in [10]; 33% in [11]; 92% in test [12]; 32% at Estrogen receptor beta [13]; 5% on Estrogen receptor beta [14]; 8% at Estrogen receptor beta [15].

`CCC/C=C(\CCC)[C@@H](NS(=O)(=O)c1ccccc1)c1ccc(C(F)(F)F)cc1`: the Activity in [10] amounted to 70%; in [11], 66%; in [12], 102%; at Estrogen receptor beta [13], 30%; on Estrogen receptor beta [14] it was 13%; at Estrogen receptor beta [15], 10%.

`CCCC[C@@H]1C[C@H]1[C@@H](NS(=O)(=O)c1cccc2cccnc12)c1ccc(-c2ccccc2)cc1`: the Activity was found to be 52% in test [10]; 74% in test [11]; 91% in [12]; 22% on Estrogen receptor beta [13]; 28% on Estrogen receptor beta [14]; 18% on Estrogen receptor beta [15].

`CCC/C=C(\CCC)[C@@H](NC(=O)CCc1ccccc1)c1ccc(C(F)(F)F)cc1`: the Activity stood at 56% in test [10]; 31% in [11]; 67% in test [12]; 17% on Estrogen receptor beta [13]; 8% on Estrogen receptor beta [14]; 13% at Estrogen receptor beta [15].

Consider `CCCC[C@@H]1C[C@H]1[C@@H](NC(=O)c1ccc(-c2ccccc2)cc1)c1ccc(-c2ccccc2)cc1`, for which the Activity was 52% in [10]; 42% in [11]; -6% in test [12]; 4% at Estrogen receptor beta [13]; 0% at Estrogen receptor beta [14]; 6% on Estrogen receptor beta [15].

`C=C(CCCC)[C@@H](NC(=O)c1ccc(-c2ccccc2)cc1)c1ccccc1`: the Activity in test [10] was -33%; in [11], 35%; in [12], 46%; on Estrogen receptor beta [13], 8%; on Estrogen receptor beta [14], 0%; on Estrogen receptor beta [15], 2%.
